This is an account of results in paper PMC7980362 (Proceedings of the National Academy of Sciences of the …, 2021).

Like-named read-outs stand apart in the source and are kept apart here.

For one data set, the system named is M. mazei Connectase. The experiment in a line: Time course of the Connectase reaction with one primary substrate. Format: biochemical. Conditions: 0.9 µM M. mazei Connectase, 3.7 µM Ub-(5)KDPGA(10), 37 °C. The method in brief:
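M. mazei Connectase-His6 incubated with His6-Ub-(5)KDPGA(10) primary substrate only, no secondary substrate. Buffer: 50 mM acetate/MES/Hepes, 150 mM NaCl, 50 mM KCl, 5 mM TCEP, pH 7.0. Time points were stopped with 2% SDS and run on Coomassie-stained 12% gels.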

Data set [1] relates to ubiquitin ligation substrates (Ub-(5)KDPGA(15)/PGA(15)-Ub; Ub-[…]/GGG-Ub). The data set is classed as biochemical.
Data set [2] has as its system Ub-(5)KDPGA(15) and PGA(15)-Ub substrates. In words: Reaction rates of M. mazei Connectase at different temperatures. The data set is classed as biochemical. The method in brief: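 His6-Ub-(5)KDPGA(15) and PGA(15)-Ub-His6, each 6.25 µM, incubated with M. mazei Connectase-His6 at 400× lower concentration, at 25 °C, 37 °C or 50 °C. Buffer: 50 mM acetate/MES/Hepes, 150 mM NaCl, 50 mM KCl, 5 mM TCEP, pH 7.0. Time points were stopped with 2% SDS and run on Coomassie-stained 12% gels. Bands were quantified to give rates.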

A further data set has as its system LPETG and GGG substrates. Conditions: cited from earlier work.

B1: Ub-(5)KDPGA(10): C. subterraneum ubiquitin fused C-terminally to M. mazei MtrA residues 148 to 167 (protein)
chain: MHHHHHHGSMKIKIVPAVGGGSPLELEVAPNATVGAVRTKVCAMKKLPPDTTRLTYKGRALKDTETLESLGVADGDKFVLITRTVGGRELASKDPGAFDADPLVVEI
On to B1, for which, in the data set on M. mazei Connectase, the “fraction of substrate modified (conjugate with Connectase) at any time” value is given as about 7%.

B2: M. mazei Connectase: sequence-specific protein ligase, monomeric homolog of 20S proteasome subunits from Methanosarcina mazei (protein)
chain: MTLVIAFIGKNGAVMAGDMREITFEGEKPDREKLEKELYSGSIVTDEEMQKKAEEFGVKITVADCKEKVSERNGVLVGEVSSAEGGVVKKRRLYASAGNFAIAELINTEMTLTSQGKGSNFIAFGNEFTKQVANKCFKDNWTKKSNLQDAVKILILCMETVARKTASVSKQFMIVQTASNADVLKVVEKDRNC
modifications: left off: Strep, C-terminal, kept
On to B2, for which the “ligase activity of Connectase relative to optimized SrtA5*” value in data set [1] (100 µM substrates each, Connectase 50 °C, Sortase 37 °C) is recorded as over 40 x. In addition, the ligation yield in data set [1] (protein-protein ligation of two ubiquitin molecules, equimolar substrates) is about 50%. Besides, in data set [2], the “temperature of maximum activity” value worked out at 50 °C.

B3: SrtA: S. aureus Sortase A without membrane anchor, reference ligase (protein)
chain: MRGSHHHHHHGSQAKPQIPKDKSKVAGYIEIPDADIKEPVYPGPATPEQLNRGVSFAEENESLDDQNISIAGHTFIDRPNYQFTNLKAAKKGSMVYFKVGNETRKYKMTSIRDVKPTDVEVLDEQKGKDKQLTLITCDDYNEKTGVWEKRKIFVATEVK
For B3, in the data set with LPETG and GGG substrates, the “kcat Ligation/kcat Hydrolysis” value is “≈ 3.3”.

B4: SrtA5*: evolved SrtA pentamutant with significantly increased activity (protein)
chain: MQAKPQIPKDKSKVAGYIEIPDADIKEPVYPGPATREQLNRGVSFAEENESLDDQNISIAGHTFIDRPNYQFTNLKAAKKGSMVYFKVGNETRKYKMTSIRNVKPTAVEVLDEQKGKDKQLTLITCDDYNEETGVWETRKIFVATEVKLEHHHHHH
By Km is commonly meant the substrate concentration at which the rate is half of its maximum. B4: the “ligase activity of SrtA5* compared with SrtA” value in data set [1] (Ub-GGSLPETGGG and GGG-Ub substrates, 37 °C) is about 100 x. Besides, the Michaelis-Menten constant (Km) in the data set with LPETG and GGG substrates (read-out: KM GGG) was 4.7 mM; in the data set with LPETG and GGG substrates (read-out: KM LPETG), 0.17 mM.
